# Experimental data: ChEMBL document CHEMBL2424632, “Substituted 2-hydroxy-N-(arylalkyl)benzamides induce apoptosis in cancer cell lines” (Eur J Med Chem, 2013)
# The source made the active and inactive calls. The rule behind the calls is not given here.
# Test system: G-361
# Experiment: Induction of apoptosis in human G361 cells assessed as caspase-9 cleavage at 0.2 to 6 uM after 24 hrs by immunoblotting analysis
# Format: functional, cell-based
# Conditions: not given
# Outline: (§1)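 Asynchronous G361 cells exposed 24 h; lysates made by harvesting in Laemmli sample buffer, resolved by SDS-PAGE, electroblotted to nitrocellulose, blocked, probed overnight with specific primary antibodies, then peroxidase-conjugated secondary antibodies; actin served as loading control.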
row,SMILES,Activity
1,O=C(N[C@H](Cc1ccccc1)C(=O)Nc1ccc(Cl)cc1)c1cc(Cl)ccc1O,Active

# Test system: G-361
# Experiment: Upregulation of p27KIP1 protein expression in human G361 cells at 670 nM after 24 hrs by immunoblotting analysis
# Format: functional, cell-based
# Conditions: not given
# Outline: as §1
row,SMILES,Activity
1,O=C(N[C@H](Cc1ccccc1)C(=O)Nc1ccc(Cl)cc1)c1cc(Cl)ccc1O,Active

# Test system: HCT-116
# Experiment: Cytotoxicity against human HCT116 cells after 72 hrs by calcein-AM assay
# Format: functional, cell-based
# Conditions: HCT-116, 72 h
row,SMILES,IC50
1,O=C(N[C@H](Cc1ccccc1)C(=O)Nc1ccc(Cl)cc1)c1cc(Cl)ccc1O,1700 nM
2,CC(C)[C@H](NC(=O)c1cc(Cl)ccc1O)C(=O)Nc1ccc(C(F)(F)F)cc1,5900 nM
3,O=C(N[C@@H](CC1CCCCC1)C(=O)Nc1cccc(C(F)(F)F)c1)c1cc(Cl)ccc1O,1500 nM
4,O=C(N[C@@H](CC1CCCCC1)C(=O)Nc1ccc(Br)cc1)c1cc(Cl)ccc1O,2000 nM

# Test system: G-361
# Experiment: Induction of apoptosis in human G361 cells assessed as increase in p53 mRNA level
# Format: functional, cell-based
# Conditions: not given
row,SMILES,Activity
1,O=C(N[C@H](Cc1ccccc1)C(=O)Nc1ccc(Cl)cc1)c1cc(Cl)ccc1O,inactive

# Test system: G-361
# Experiment: Induction of apoptosis in human G361 cells
# Format: functional, cell-based
# Conditions: not given
row,SMILES,Activity
1,O=C(N[C@H](Cc1ccccc1)C(=O)Nc1ccc(Cl)cc1)c1cc(Cl)ccc1O,Dose-dependent effect

# Test system: G-361
# Experiment: Upregulation of p27KIP1 protein expression in human G361 cells at 2 to 6 uM after 24 hrs by immunoblotting analysis
# Format: functional, cell-based
# Conditions: not given
# Outline: as §1
row,SMILES,Activity
1,O=C(N[C@H](Cc1ccccc1)C(=O)Nc1ccc(Cl)cc1)c1cc(Cl)ccc1O,inactive

# Test system: G-361
# Experiment: Downregulation of cyclin B protein expression in human G361 cells at 0.22 to 6 uM after 24 hrs by immunoblotting analysis
# Format: functional, cell-based
# Conditions: not given
# Outline: as §1
row,SMILES,Activity
1,O=C(N[C@H](Cc1ccccc1)C(=O)Nc1ccc(Cl)cc1)c1cc(Cl)ccc1O,Active

# Test system: G-361
# Experiment: Induction of apoptosis in human G361 cells assessed as decrease in BCL-XL protein expression after 24 hrs by immunoblotting analysis
# Format: functional, cell-based
# Conditions: not given
# Outline: as §1
row,SMILES,Activity
1,O=C(N[C@H](Cc1ccccc1)C(=O)Nc1ccc(Cl)cc1)c1cc(Cl)ccc1O,Dose-dependent effect

# Test system: G-361
# Experiment: Induction of apoptosis in human G361 cells assessed as increase in BCL-2 protein expression at 0.2 to 6 uM after 24 hrs by immunoblotting analysis
# Format: functional, cell-based
# Conditions: not given
# Outline: as §1
row,SMILES,Activity
1,O=C(N[C@H](Cc1ccccc1)C(=O)Nc1ccc(Cl)cc1)c1cc(Cl)ccc1O,Active

# Test system: G-361
# Experiment: Downregulation of CDK4 protein expression in human G361 cells at 0.22 to 6 uM after 24 hrs by immunoblotting analysis
# Format: functional, cell-based
# Conditions: not given
# Outline: as §1
row,SMILES,Activity
1,O=C(N[C@H](Cc1ccccc1)C(=O)Nc1ccc(Cl)cc1)c1cc(Cl)ccc1O,Active

# Target: Mitogen-activated protein kinase; ERK1/ERK2 (Homo sapiens) (UniProt P27361+P28482)
# Sequence (P27361 whole entry, looked up): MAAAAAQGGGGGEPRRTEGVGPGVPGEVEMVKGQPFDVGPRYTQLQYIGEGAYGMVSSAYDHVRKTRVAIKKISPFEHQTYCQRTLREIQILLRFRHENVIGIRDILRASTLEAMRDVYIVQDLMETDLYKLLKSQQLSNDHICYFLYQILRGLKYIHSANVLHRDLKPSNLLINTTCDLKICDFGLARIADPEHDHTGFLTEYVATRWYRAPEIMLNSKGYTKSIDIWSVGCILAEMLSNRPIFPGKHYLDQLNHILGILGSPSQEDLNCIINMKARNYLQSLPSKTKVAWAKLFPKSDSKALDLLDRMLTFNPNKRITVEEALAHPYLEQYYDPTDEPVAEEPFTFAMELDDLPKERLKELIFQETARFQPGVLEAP
# Sequence (P28482 whole entry, looked up): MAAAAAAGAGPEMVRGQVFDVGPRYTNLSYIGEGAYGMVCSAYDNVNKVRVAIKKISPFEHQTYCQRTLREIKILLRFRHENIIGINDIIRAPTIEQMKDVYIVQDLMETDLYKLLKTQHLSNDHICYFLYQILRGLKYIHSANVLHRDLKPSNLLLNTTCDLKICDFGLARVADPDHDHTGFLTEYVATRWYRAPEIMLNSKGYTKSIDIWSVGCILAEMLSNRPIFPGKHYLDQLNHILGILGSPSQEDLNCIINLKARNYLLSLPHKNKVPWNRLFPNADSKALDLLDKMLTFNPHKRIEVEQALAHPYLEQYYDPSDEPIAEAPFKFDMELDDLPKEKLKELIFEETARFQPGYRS
# Experiment: Inhibition of ERK1/2 phosphorylation at Thr202/Tyr204 in human G361 cells at 0.22 to 6 uM after 24 hrs by immunoblotting analysis
# Format: cell-based
# Conditions: G-361
# Outline: as §1
row,SMILES,inhibition
1,O=C(N[C@H](Cc1ccccc1)C(=O)Nc1ccc(Cl)cc1)c1cc(Cl)ccc1O,Active

# Test system: G-361
# Experiment: Downregulation of cyclin A protein expression in human G361 cells at 0.22 to 6 uM after 24 hrs by immunoblotting analysis
# Format: functional, cell-based
# Conditions: not given
# Outline: as §1
row,SMILES,Activity
1,O=C(N[C@H](Cc1ccccc1)C(=O)Nc1ccc(Cl)cc1)c1cc(Cl)ccc1O,Active

# Test system: G-361
# Experiment: Cell cycle arrest in human G361 cells assessed as decrease in S phase population at 0.25 to 4 uM after 24 hrs by propidium iodide staining-based flow cytometric analysis in presence of BrdU
# Format: functional
# Conditions: not given
# Outline: (§2)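 Asynchronously growing cells treated 24 h; cultures pulse-labelled with 10 µM BrdU for 30 min at 37 °C before harvest, washed in PBS, fixed in 70% ethanol, denatured in 2 M HCl, neutralized, stained with fluorescein anti-BrdU antibody then propidium iodide; flow cytometry with 488 nm laser; sub-G1 and BrdU-positive S-phase fractions scored.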
row,SMILES,Activity
1,O=C(N[C@H](Cc1ccccc1)C(=O)Nc1ccc(Cl)cc1)c1cc(Cl)ccc1O,Active

# Test system: K562
# Experiment: Cytotoxicity against human K562 cells after 72 hrs by calcein-AM assay
# Format: functional, cell-based
# Conditions: K562, 72 h
row,SMILES,IC50
1,O=C(N[C@H](Cc1ccccc1)C(=O)Nc1ccc(Cl)cc1)c1cc(Cl)ccc1O,2500 nM
2,CC(C)[C@H](NC(=O)c1cc(Cl)ccc1O)C(=O)Nc1ccc(C(F)(F)F)cc1,4500 nM
3,O=C(N[C@@H](CC1CCCCC1)C(=O)Nc1cccc(C(F)(F)F)c1)c1cc(Cl)ccc1O,3400 nM
4,O=C(N[C@@H](CC1CCCCC1)C(=O)Nc1ccc(Br)cc1)c1cc(Cl)ccc1O,3000 nM

# Test system: G-361
# Experiment: Cytotoxicity against human G361 cells after 72 hrs by calcein-AM assay
# Format: functional, cell-based
# Conditions: G-361, 72 h
row,SMILES,IC50
1,O=C(N[C@H](Cc1ccccc1)C(=O)Nc1ccc(Cl)cc1)c1cc(Cl)ccc1O,1300 nM
2,CC(C)[C@H](NC(=O)c1cc(Cl)ccc1O)C(=O)Nc1ccc(C(F)(F)F)cc1,6600 nM
3,O=C(N[C@@H](CC1CCCCC1)C(=O)Nc1cccc(C(F)(F)F)c1)c1cc(Cl)ccc1O,1300 nM
4,O=C(N[C@@H](CC1CCCCC1)C(=O)Nc1ccc(Br)cc1)c1cc(Cl)ccc1O,1300 nM

# Test system: G-361
# Experiment: Induction of autophagy in human G361 cells assessed as fragmentation of LC3 at 0.2 to 6 uM after 24 hrs by immunoblotting analysis
# Format: functional, cell-based
# Conditions: not given
# Outline: as §1
row,SMILES,Activity
1,O=C(N[C@H](Cc1ccccc1)C(=O)Nc1ccc(Cl)cc1)c1cc(Cl)ccc1O,Active

# Test system: G-361
# Experiment: Induction of apoptosis in human G361 cells assessed as increase in p53 protein level at 0.2 to 6 uM after 24 hrs by immunoblotting analysis
# Format: functional, cell-based
# Conditions: not given
# Outline: as §1
row,SMILES,Activity
1,O=C(N[C@H](Cc1ccccc1)C(=O)Nc1ccc(Cl)cc1)c1cc(Cl)ccc1O,inactive

# Test system: G-361
# Experiment: Downregulation of p53 protein expression in human G361 cells at 0.2 to 6 uM after 24 hrs by immunoblotting analysis
# Format: functional, cell-based
# Conditions: not given
# Outline: as §1
row,SMILES,Activity
1,O=C(N[C@H](Cc1ccccc1)C(=O)Nc1ccc(Cl)cc1)c1cc(Cl)ccc1O,Active

# Test system: HOS
# Experiment: Cytotoxicity against human HOS cells after 72 hrs by calcein-AM assay
# Format: functional, cell-based
# Conditions: not given
row,SMILES,IC50
1,O=C(N[C@H](Cc1ccccc1)C(=O)Nc1ccc(Cl)cc1)c1cc(Cl)ccc1O,2500 nM
2,CC(C)[C@H](NC(=O)c1cc(Cl)ccc1O)C(=O)Nc1ccc(C(F)(F)F)cc1,7000 nM
3,O=C(N[C@@H](CC1CCCCC1)C(=O)Nc1cccc(C(F)(F)F)c1)c1cc(Cl)ccc1O,3400 nM
4,O=C(N[C@@H](CC1CCCCC1)C(=O)Nc1ccc(Br)cc1)c1cc(Cl)ccc1O,3300 nM

# Test system: MCF7
# Experiment: Cytotoxicity against human MCF7 cells after 72 hrs by calcein-AM assay
# Format: functional, cell-based
# Conditions: MCF7, 72 h
row,SMILES,IC50
1,O=C(N[C@H](Cc1ccccc1)C(=O)Nc1ccc(Cl)cc1)c1cc(Cl)ccc1O,3500 nM
2,CC(C)[C@H](NC(=O)c1cc(Cl)ccc1O)C(=O)Nc1ccc(C(F)(F)F)cc1,7300 nM
3,O=C(N[C@@H](CC1CCCCC1)C(=O)Nc1cccc(C(F)(F)F)c1)c1cc(Cl)ccc1O,2300 nM
4,O=C(N[C@@H](CC1CCCCC1)C(=O)Nc1ccc(Br)cc1)c1cc(Cl)ccc1O,1900 nM

# Test system: G-361
# Experiment: Effect on CDK1 protein expression in human G361 cells at 0.22 to 6 uM after 24 hrs by immunoblotting analysis
# Format: functional, cell-based
# Conditions: not given
# Outline: as §1
row,SMILES,Activity
1,O=C(N[C@H](Cc1ccccc1)C(=O)Nc1ccc(Cl)cc1)c1cc(Cl)ccc1O,Active

# Test system: G-361
# Experiment: Induction of apoptosis in human G361 cells assessed as decrease in caspase-7 zymogene at 0.2 to 6 uM after 24 hrs by immunoblotting analysis
# Format: functional, cell-based
# Conditions: not given
# Outline: as §1
row,SMILES,Activity
1,O=C(N[C@H](Cc1ccccc1)C(=O)Nc1ccc(Cl)cc1)c1cc(Cl)ccc1O,Active

# Test system: G-361
# Experiment: Effect on CDK2 protein expression in human G361 cells at 0.22 to 6 uM after 24 hrs by immunoblotting analysis
# Format: functional, cell-based
# Conditions: not given
# Outline: as §1
row,SMILES,Activity
1,O=C(N[C@H](Cc1ccccc1)C(=O)Nc1ccc(Cl)cc1)c1cc(Cl)ccc1O,Active

# Test system: G-361
# Experiment: Cell cycle arrest in human G361 cells assessed as increase in sub-G1 phase population at 1 to 4 uM after 24 hrs by propidium iodide staining-based flow cytometric analysis in presence of BrdU
# Format: functional
# Conditions: not given
# Outline: as §2
row,SMILES,Activity
1,O=C(N[C@H](Cc1ccccc1)C(=O)Nc1ccc(Cl)cc1)c1cc(Cl)ccc1O,Active

# Test system: HeLa
# Experiment: Cytotoxicity against human HeLa cells after 72 hrs by calcein-AM assay
# Format: functional, cell-based
# Conditions: not given
row,SMILES,IC50
1,O=C(N[C@H](Cc1ccccc1)C(=O)Nc1ccc(Cl)cc1)c1cc(Cl)ccc1O,1100 nM
2,CC(C)[C@H](NC(=O)c1cc(Cl)ccc1O)C(=O)Nc1ccc(C(F)(F)F)cc1,5400 nM
3,O=C(N[C@@H](CC1CCCCC1)C(=O)Nc1cccc(C(F)(F)F)c1)c1cc(Cl)ccc1O,1300 nM
4,O=C(N[C@@H](CC1CCCCC1)C(=O)Nc1ccc(Br)cc1)c1cc(Cl)ccc1O,1300 nM

# Test system: G-361
# Experiment: Downregulation of MDM2 protein expression in human G361 cells at 0.2 to 6 uM after 24 hrs by immunoblotting analysis
# Format: functional, cell-based
# Conditions: not given
# Outline: as §1
row,SMILES,Activity
1,O=C(N[C@H](Cc1ccccc1)C(=O)Nc1ccc(Cl)cc1)c1cc(Cl)ccc1O,Active

# Target: RAC-alpha serine/threonine-protein kinase (Homo sapiens) (UniProt P31749)
# Sequence (P31749 whole entry): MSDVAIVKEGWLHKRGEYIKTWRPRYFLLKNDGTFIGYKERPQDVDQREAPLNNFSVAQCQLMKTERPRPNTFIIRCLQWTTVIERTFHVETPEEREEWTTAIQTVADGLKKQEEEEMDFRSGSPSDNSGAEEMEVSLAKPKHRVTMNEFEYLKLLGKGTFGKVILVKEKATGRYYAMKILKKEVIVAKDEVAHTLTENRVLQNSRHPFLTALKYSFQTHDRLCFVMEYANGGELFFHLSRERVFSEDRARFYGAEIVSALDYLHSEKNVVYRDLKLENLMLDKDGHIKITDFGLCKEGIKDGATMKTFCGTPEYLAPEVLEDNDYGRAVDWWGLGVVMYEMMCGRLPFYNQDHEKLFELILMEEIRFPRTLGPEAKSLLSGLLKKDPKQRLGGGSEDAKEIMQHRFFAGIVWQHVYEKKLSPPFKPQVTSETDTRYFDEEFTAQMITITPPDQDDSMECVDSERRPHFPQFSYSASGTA
# Experiment: Inhibition of AKT phosphorylation at Ser473 in human G361 cells at 0.22 to 6 uM after 24 hrs by immunoblotting analysis
# Format: cell-based
# Conditions: G-361
# Outline: as §1
row,SMILES,inhibition
1,O=C(N[C@H](Cc1ccccc1)C(=O)Nc1ccc(Cl)cc1)c1cc(Cl)ccc1O,Active

# Test system: G-361
# Experiment: Induction of apoptosis in human G361 cells assessed as PARP-1 cleavage at 0.2 to 6 uM after 24 hrs by immunoblotting analysis
# Format: functional, cell-based
# Conditions: not given
# Outline: as §1
row,SMILES,Activity
1,O=C(N[C@H](Cc1ccccc1)C(=O)Nc1ccc(Cl)cc1)c1cc(Cl)ccc1O,Active

# Test system: G-361
# Experiment: Induction of apoptosis in human G361 cells assessed as caspase-3/7 activation at 2 uM after 24 hrs by fluorescence assay relative to control
# Format: functional
# Conditions: not given
# Outline: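 G361 cells seeded at 20,000 per well overnight, then exposed 24 h to compound at 2 µM final. 3x caspase-3/7 buffer (HEPES pH 7.4, NaCl, KCl, MgCl2, EGTA, NP-40, CHAPS, sucrose, DTT, PMSF) with Ac-DEVD-AMC substrate added; incubated 37 °C, fluorescence read after 4 h at 346/442 nm; activity expressed relative to untreated cells.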
SMILES,fold change (FC),Activity
O=C(N[C@H](Cc1ccccc1)C(=O)Nc1ccc(Cl)cc1)c1cc(Cl)ccc1O,>10,–
CC(C)[C@H](NC(=O)c1cc(Cl)ccc1O)C(=O)Nc1ccc(C(F)(F)F)cc1,–,Active
O=C(N[C@@H](CC1CCCCC1)C(=O)Nc1cccc(C(F)(F)F)c1)c1cc(Cl)ccc1O,>10,–
O=C(N[C@@H](CC1CCCCC1)C(=O)Nc1ccc(Br)cc1)c1cc(Cl)ccc1O,>10,–

# Test system: G-361
# Experiment: Induction of apoptosis in human G361 cells assessed as decrease in caspase-3 zymogene at 0.2 to 6 uM after 24 hrs by immunoblotting analysis
# Format: functional, cell-based
# Conditions: not given
# Outline: as §1
row,SMILES,Activity
1,O=C(N[C@H](Cc1ccccc1)C(=O)Nc1ccc(Cl)cc1)c1cc(Cl)ccc1O,Active

# Test system: G-361
# Experiment: Effect on cyclin E protein expression in human G361 cells at 0.22 to 6 uM after 24 hrs by immunoblotting analysis
# Format: functional, cell-based
# Conditions: not given
# Outline: as §1
row,SMILES,Activity
1,O=C(N[C@H](Cc1ccccc1)C(=O)Nc1ccc(Cl)cc1)c1cc(Cl)ccc1O,Active
